# In the library only some 2.6% were active in any assay of this set; here they are far more common.
# ABHD5-PLIN5 inh: ABHD5-PLIN5 protein interaction inhibition | 360,000 compounds, 0.78% hits | Q00G26+Q8WTS1 | inhibition, % at 4 µM | Split G. princeps luciferase complementation, luminescence, 4 h | AID 602281;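 active = inhibition above the mean inhibition across every tested compound plus 3 SD, cut at about 22% in these data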;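 note: 0% = DMSO only wells and the 100% control is not disclosed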
# HCV core dimer: blocks dimerization of HCV core protein; AID 1899; 300,000 compounds, 0.33% hits; TR-FRET GST/Flag-core106 dimerization, 1536-well; inhibition, % at 5 µM;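 active = inhibition above the mean of all tested compounds plus 3 SD, set per screening campaign, cut at about 45% in these data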
#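 test system = GST/Flag-tagged HCV core106 proteins | probe or stimulus = Eu donor and XL665 acceptor anti-tag antibodies | times = compound-protein-antibody incubation 4 h at 22.5 °C | signal = TR-FRET, excitation 340 nm, emission 617 and 671 nm | measure = percent inhibition of core106 dimerization signal | controls = wells lacking GST-core106 and wells with excess unlabelled core106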
# NadD inh: inhibitors of Staphylococcus aureus NadD | 360,000 compounds, 0.78% hits | inhibition, % at 20 µM | purified NadD enzyme, colorimetric absorbance read-out; in the data active = inhibition above about 26%
# rCAG binder: molecules binding r(CAG) RNA repeats; r(CAG) RNA repeat, TO-PRO-1 dye displacement fluorescence; AID 651821; inhibition, % at 3 µM; 370,000 compounds, 1.3% hits;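 active = inhibition above the plate cutoff, the mean of all test compounds on that plate plus 3 SD, cut at about 35% in these data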;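 note: 0% = DMSO alone and 100% = 100 µM mitoxantrone as full dye displacement; higher means more dye released from RNA so lower well fluorescence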
# ABHD5 PLIN5 conf: confirmation of human ABHD5-PLIN5 interaction inhibitors; shares compounds with ABHD5-PLIN5 inh; biochemical ABHD5-PLIN5 interaction, luminescence; inhibition, % at 4 µM; 2,200 compounds, 67% hits; in the data active = inhibition above about 23%;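 note: 0% = DMSO vehicle wells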
# HNF4 counter: HNF4 split-luciferase signal hit, counter-screen | inhibition, % at 4 µM | HNF4 dimerization, luminescence, biochemical | AID 651674 | shares compounds with ABHD5-PLIN5 inh | 2,200 compounds, 77% hits;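 active = mean inhibition across replicate wells exceeding the computed hit threshold, cut at about 13% in these data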;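 note: light from luciferase halves that rejoin when HNF4 fusion proteins dimerize; 0% = DMSO only wells and the 100% control is not given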
# Target sequence (P41235 whole entry, looked up, the tested form may be a part): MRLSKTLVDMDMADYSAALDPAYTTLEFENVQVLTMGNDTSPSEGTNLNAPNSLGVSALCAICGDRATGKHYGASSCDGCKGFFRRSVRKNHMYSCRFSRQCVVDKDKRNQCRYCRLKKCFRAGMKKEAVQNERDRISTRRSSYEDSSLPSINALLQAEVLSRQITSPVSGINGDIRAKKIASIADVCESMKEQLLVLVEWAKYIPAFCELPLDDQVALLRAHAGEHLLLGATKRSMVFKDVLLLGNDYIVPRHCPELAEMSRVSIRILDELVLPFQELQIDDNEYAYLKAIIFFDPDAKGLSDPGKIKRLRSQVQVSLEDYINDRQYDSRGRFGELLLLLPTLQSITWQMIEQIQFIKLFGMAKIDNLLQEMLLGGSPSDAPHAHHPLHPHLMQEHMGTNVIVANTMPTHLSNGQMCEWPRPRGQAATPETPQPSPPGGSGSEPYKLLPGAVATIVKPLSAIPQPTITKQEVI
# * marks the source's active call; other numbers are inactive results; x = no result shown.
SMILES,ABHD5-PLIN5 inh,HCV core dimer,NadD inh,rCAG binder,ABHD5 PLIN5 conf,HNF4 counter
Cc1cccc2c1NC(=O)/C2=C\C(=O)c1cccs1,52.6*,-1.5,0.3,16.9,78.1*,85.2*
O=C(Cn1nc(CNc2ccc(Cl)cc2)[n+]2c1CCCCC2)c1ccccc1,25.2*,-11.2,-2.9,5.1,12.9,4.3
CCn1c(=O)cc(N2CCOCC2)[nH]c1=O,-1.4,0.6,-0.4,0.5,x,x
CCOC(=O)CSc1nnc(NCC(=O)OC(C)C)c(=O)[nH]1,26.9*,2.6,3.9,-1.9,48.5*,97.8*
COc1cccc(NC(=O)c2ccccc2-c2ccccc2C(=O)O)c1,-4.7,-4.6,-0.3,2.0,x,x
O=C(CSc1nc2[nH]c(=O)cc(O)c2s1)Nc1cc(Cl)cc(Cl)c1,1.2,9.0,-2.8,28.4,x,x
COc1ccc(NC(C)=O)cc1NC(=O)c1cccc(S(=O)(=O)N2CCc3ccccc32)c1,-3.7,x,-5.5,8.2,x,x
Cc1cc(C)cc(C(=O)OCCCN(C)C2CN(Cc3cn(Cc4ccccc4Cl)nn3)S(=O)(=O)C2)c1 (centres undefined),x,x,x,4.7,x,x
CC(C)c1ccc(C2C3=C(CC(C)(C)CC3=O)NC3=C2C(=O)c2ccccc23)cc1 (centres undefined),29.3*,10.3,21.1,11.1,42.5*,62.7*
Nc1nonc1-n1nnc(C(=O)N/N=C/c2ccco2)c1CSc1ccc(Cl)cc1,0.9,x,-0.8,6.2,x,x
CC(C)C[C@H]1COc2cc(NCCCN3CCOCC3)ccc2S(=O)(=O)N1,x,x,x,2.0,x,x
O=S1(=O)CC(N2CCN(CCO)CC2)CN1Cc1cn(Cc2ccc(C(F)(F)F)cc2)nn1 (centres undefined),-2.5,x,-8.7,0.8,x,x
CC(=O)Nc1cccc(C(=O)/C=C/c2ccc(C)cc2)c1,48.5*,0.1,-6.4,6.7,87.3*,82.0*
CCCCn1c(=O)cc(N2CCOCC2)[nH]c1=O,25.3*,7.0,-3.6,0.7,2.5,1.9
COc1cc(CNCc2ccccn2)ccc1OCc1ccc(Cl)cc1Cl,25.2*,-3.8,2.4,-4.4,7.2,6.6
Cc1ccc(C(=O)NC2CCCCN(C(C)C)C2=O)cc1 (centres undefined),x,x,x,-2.0,x,x
COc1ccc(CC(=O)Nc2ccc(S(=O)(=O)Nc3cc(C)on3)cc2)cc1OC,7.3,-1.4,-4.9,4.9,x,x
O=C(NCCN1CCC(n2c(=O)[nH]c3ccccc32)CC1)c1ccc(Cl)cc1Cl,5.5,x,-4.8,-1.6,x,x
CC(=O)C(=Cc1cccc(C#N)c1)C(=O)c1ccccc1,61.5*,x,7.1,4.4,94.8*,86.7*
COc1ccc(OCc2n(CC(=O)OC3CC(C)CCC3C(C)C)c3ccccc3[n+]2C)cc1 (centres undefined),39.1*,-7.5,13.9,14.7,13.6,9.5
COC(=O)[C@]12C[C@H](CC(=O)NCc3ccc(C)o3)C(=O)N(Cc3ccc(Cl)cc3Cl)C1=C[C@H](COCc1ccccc1)O[C@@H]2C,x,x,x,8.0,x,x
CCN(C(=O)COC(=O)/C(=C/c1ccccc1)n1nnnc1C)C1CCCCC1,34.1*,0.0,7.4,-3.5,51.6*,35.7*
CC(=O)C[C@@H]1SC[C@H](c2ccccc2)N1S(=O)(=O)c1ccc(C)cc1,7.1,x,x,0.6,x,x
Cc1cc(C)c(C#N)c(Sc2nc(C)c([N+](=O)[O-])c(C)c2C#N)n1,30.6*,x,3.2,5.1,35.8*,26.9*
O=C(NCc1cccc(F)c1)c1cccc2c1C(=O)c1ccc(N3CCOCC3)cc1S2(=O)=O,25.3*,x,7.6,0.7,-1.0,16.4*
SMILES,ABHD5-PLIN5 inh,HCV core dimer,NadD inh,rCAG binder,ABHD5 PLIN5 conf,HNF4 counter
O=c1ccc2ccccc2c2ccccc12,87.2*,x,-4.7,2.3,97.1*,103.5*
COC(=O)c1cc2c(c3c4cc(OC)ccc4n(S(=O)(=O)c4cccc(C)c4)c13)C(=O)N(Cc1ccccc1OC)C2,x,x,x,15.5,x,x
O=C(Cc1ccccc1)Nc1cccc(N2C(=O)C=CC2=O)c1,29.0*,-4.4,3.8,7.7,46.7*,106.6*
O=C(c1ccncc1)N(c1ccc(N2CCOCC2)cc1)C(c1ccccc1)c1nc2ccccc2[nH]1 (centres undefined),-3.8,x,-3.2,8.0,x,x
COc1cc(CNC(C)(C)CO)cc(Br)c1OCc1ccc(Cl)cc1,28.0*,-20.5,-11.1,-1.1,13.1,0.1
Cc1ccc(C(=O)C2C(=O)C3CCC2C3)cc1 (centres undefined),-8.6,x,-1.9,1.1,x,x
CCNC(=O)C1(C)CCN(Cc2ccccc2C#N)C1 (centres undefined),-8.5,x,-3.6,2.2,x,x
CCCCCCCCCc1conc1C(=O)/C=C/c1oc2c(c1C)CCC(C)C2 (centres undefined),41.6*,x,x,13.3,36.6*,-1.2
CCOc1ccc(/C=C(/NC(=O)c2ccc(Cl)cc2)C(=O)O)cc1OCC,-5.0,-6.6,-0.3,2.1,x,x
CN(C)c1ccc(/C=C2/C[N+](C)(C)C/C(=C/c3ccc(N(C)C)cc3)C2=O)cc1,38.7*,x,-1.5,13.2,49.7*,41.7*
Cn1c(=O)cc(OCCCC(=O)NCc2ccccn2)c2ccccc21,-0.7,2.2,-3.1,-1.8,x,x
CC(C)C1N=C(c2ccc3c(c2)OCO3)CC(c2ccccc2O)N1 (centres undefined),56.0*,0.3,4.0,10.0,58.1*,82.0*
CC1(C)Cc2c(C#N)c(N3CCOCC3)nc(-c3ccccc3)c2CO1,-9.1,1.7,5.3,-2.7,x,x
COc1ccc([N+](=O)[O-])cc1NCc1c(F)cccc1F,-5.2,x,-4.6,0.4,x,x
CSc1nc(O)c(C(c2cccc([N+](=O)[O-])c2)c2c(O)nc(SC)[nH]c2=O)c(=O)[nH]1,25.0*,0.2,-0.8,-2.9,1.2,17.8*
CC(=O)C1=C(S(=O)(=O)c2ccc(C)cc2)CS(=O)(=O)C1,29.0*,x,4.3,-1.9,98.8*,110.5*
CCOC(=O)[C@@]12CCCC3=C1N(CCC3)C(=O)[C@H]2CC(=O)NCc1cccc2ccccc12,x,x,x,2.2,x,x
CC1=C(C(=O)N(C(C)C)C(C)C)CC(CC(=O)NC(c2ccccc2)c2ccccc2)C(=O)N1CCC1=CCCCC1 (centres undefined),-1.7,x,-0.2,1.2,x,x
COc1ccc(C=C(C(=O)c2ccccc2)C(=O)c2ccccc2)cc1,60.2*,x,-1.4,4.4,60.5*,55.6*
O=C(/C=C/c1ccccc1[N+](=O)[O-])c1ccc(F)cc1,34.5*,1.4,-8.6,-1.9,85.7*,82.8*

# Screening results as filed in PubChem.
